Laboratory results from ChEMBL document CHEMBL4393701, “Appendix A. dithioloquinolinethiones as new potential multitargeted antibacterial and antifungal agents: Synthesis, biological evaluation and molecular docking studies” (2019).
≈ marks a conversion by molar mass, not a printed value.

What was measured:
Penicillium ochrochloron [1] = assay: Fungicidal activity against Penicillium ochrochloron ATCC 9112 incubated for 72 hrs followed by sub-culturing on broth malt medium and measured after 72 hrs; format: functional; settings: ATCC 9112, 72 h
Procedure, shortened: (§1)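 After 72 h exposure in malt broth, 2 µL from test wells was subcultured into wells holding 100 µL broth and incubated a further 72 h at 28 °C. MFC is the lowest concentration with no visible growth, taken as 99.5% kill of the original inoculum. Three independent experiments in duplicate.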

Aspergillus fumigatus [2] = assay: Fungicidal activity against Aspergillus fumigatus ATCC 1022 incubated for 72 hrs followed by sub-culturing on broth malt medium and measured after 72 hrs; format: functional; settings: ATCC 1022, 72 h; procedure, shortened: as §1
Aspergillus ochraceus [3] = assay: Fungicidal activity against Aspergillus ochraceus ATCC 12066 incubated for 72 hrs followed by sub-culturing on broth malt medium and measured after 72 hrs; format: functional; settings: ATCC 12066, 72 h; procedure, shortened: as §1
Salmonella typhimurium [4] = assay: Bactericidal activity against Salmonella typhimurium ATCC 13311 incubated for 24 hrs followed by re-plating on tryptic soy broth; format: functional, Salmonella enterica subsp. enterica serovar Typhimurium; settings: Salmonella enterica, ATCC 13311, 24 h
Procedure, shortened: (§2)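 Bacteria were grown in tryptic soy broth, 1.0×10^4 CFU per well, with compounds in 5% DMSO at 0.001-1.0 mg/ml for 24 h at 37 °C. Then 10 µL was subcultured into fresh TSB. MBC is the lowest concentration showing no growth after subculture, taken as 99.5% kill of the original inoculum. Duplicates, repeated three times.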

Trichoderma viride [5] = assay: Fungicidal activity against Trichoderma viride IAM 5061 incubated for 72 hrs followed by sub-culturing on broth malt medium and measured after 72 hrs; format: functional; settings: IAM 5061, 72 h; procedure, shortened: as §1
Penicillium ochrochloron [6] = assay: Antifungal activity against Penicillium ochrochloron ATCC 9112 after 72 hrs by microdilution technique; format: functional; settings: ATCC 9112, 72 h
Procedure, shortened: (§3)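 Spores were washed off malt agar with 0.85% saline containing 0.1% Tween 80 and adjusted to about 1.0×10^5 per well. Compounds in 5% DMSO were serially diluted (0.001-1.0 mg/ml) in malt broth with inoculum. Plates were shaken at 160 rpm for 72 h at 28 °C. MIC is the lowest concentration without visible growth under a binocular microscope. Three independent experiments in duplicate.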

[7] = Antifungal activity against Penicillium funiculosum ATCC 36839 after 72 hrs by microdilution technique; format: functional; settings: Talaromyces pinophilus, ATCC 36839, 72 h; procedure, shortened: as §3
Aspergillus fumigatus [8] = assay: Antifungal activity against Aspergillus fumigatus ATCC 1022 after 72 hrs by microdilution technique; format: functional; settings: ATCC 1022, 72 h; procedure, shortened: as §3
Salmonella typhimurium [9] = assay: Antibacterial activity against Salmonella typhimurium ATCC 13311 after 24 hrs by iodonitrotetrazolium chloride dye based microdilution method; format: functional, Salmonella enterica subsp. enterica serovar Typhimurium; settings: Salmonella enterica, ATCC 13311, 24 h
Procedure, shortened: (§4)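 Fresh overnight cultures adjusted spectrophotometrically to 1×10^5 CFU/mL, giving 1.0×10^4 CFU per well in tryptic soy broth. Compounds were dissolved in 5% DMSO and tested at 0.001-1.0 mg/ml by serial dilution; 5% DMSO was the negative control. After 24 h at 37 °C, 0.2 mg/mL INT solution was added for 30 min at 37 °C and OD read at 655 nm. MIC is the lowest concentration giving significant growth inhibition versus the positive control. Duplicates, repeated three times.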

Penicillium cyclopium [10] = assay: Antifungal activity against Penicillium verrucosum var. cyclopium food isolate after 72 hrs by microdilution technique; format: functional; procedure, shortened: as §3
Aspergillus versicolor [11] = assay: Fungicidal activity against Aspergillus versicolor ATCC 11730 incubated for 72 hrs followed by sub-culturing on broth malt medium and measured after 72 hrs; format: functional; settings: ATCC 11730, 72 h; procedure, shortened: as §1
Escherichia coli [12] = assay: Antibacterial activity against Escherichia coli ATCC 35210 after 24 hrs by iodonitrotetrazolium chloride dye based microdilution method; format: functional; settings: ATCC 35210, 24 h; procedure, shortened: as §4
Pseudomonas aeruginosa [13] = assay: Antibacterial activity against Pseudomonas aeruginosa ATCC 27853 after 24 hrs by iodonitrotetrazolium chloride dye based microdilution method; format: functional; settings: ATCC 27853, 24 h; procedure, shortened: as §4
Aspergillus niger [14] = assay: Antifungal activity against Aspergillus niger ATCC 6275 after 72 hrs by microdilution technique; format: functional; settings: ATCC 6275, 72 h; procedure, shortened: as §3
Enterobacter cloacae [15] = assay: Antibacterial activity against Enterobacter cloacae clinical isolate after 24 hrs by iodonitrotetrazolium chloride dye based microdilution method; format: functional; procedure, shortened: as §4
[16] = Fungicidal activity against Penicillium funiculosum ATCC 36839 incubated for 72 hrs followed by sub-culturing on broth malt medium and measured after 72 hrs; format: functional; settings: Talaromyces pinophilus, ATCC 36839, 72 h; procedure, shortened: as §1
Aspergillus ochraceus [17] = assay: Antifungal activity against Aspergillus ochraceus ATCC 12066 after 72 hrs by microdilution technique; format: functional; settings: ATCC 12066, 72 h; procedure, shortened: as §3
Micrococcus flavus [18] = assay: Bactericidal activity against Micrococcus flavus ATCC 10240 incubated for 24 hrs followed by re-plating on tryptic soy broth; format: functional; settings: ATCC 10240, 24 h; procedure, shortened: as §2
Staphylococcus aureus [19] = assay: Bactericidal activity against Staphylococcus aureus ATCC 6538 incubated for 24 hrs followed by re-plating on tryptic soy broth; format: functional; settings: ATCC 6538, 24 h; procedure, shortened: as §2
Staphylococcus aureus [20] = assay: Antibacterial activity against Staphylococcus aureus ATCC 6538 after 24 hrs by iodonitrotetrazolium chloride dye based microdilution method; format: functional; settings: ATCC 6538, 24 h; procedure, shortened: as §4
Aspergillus versicolor [21] = assay: Antifungal activity against Aspergillus versicolor ATCC 11730 after 72 hrs by microdilution method; format: functional; settings: ATCC 11730, 72 h; procedure, shortened: as §3
Pseudomonas aeruginosa [22] = assay: Bactericidal activity against Pseudomonas aeruginosa ATCC 27853 incubated for 24 hrs followed by re-plating on tryptic soy broth; format: functional; settings: ATCC 27853, 24 h; procedure, shortened: as §2
Listeria monocytogenes [23] = assay: Antibacterial activity against Listeria monocytogenes NCTC 7973 after 24 hrs by iodonitrotetrazolium chloride dye based microdilution method; format: functional; settings: NCTC 7973, 24 h; procedure, shortened: as §4
Bacillus cereus [24] = assay: Antibacterial activity against Bacillus cereus clinical isolate after 24 hrs by iodonitrotetrazolium chloride dye based microdilution assay; format: functional; procedure, shortened: as §4
Aspergillus niger [25] = assay: Fungicidal activity against Aspergillus niger ATCC 6275 incubated for 72 hrs followed by sub-culturing on broth malt medium and measured after 72 hrs; format: functional; settings: ATCC 6275, 72 h; procedure, shortened: as §1
Penicillium cyclopium [26] = assay: Fungicidal activity against Penicillium verrucosum var. cyclopium food isolate incubated for 72 hrs followed by sub-culturing on broth malt medium and measured after 72 hrs; format: functional; procedure, shortened: as §1
Micrococcus flavus [27] = assay: Antibacterial activity against Micrococcus flavus ATCC 10240 after 24 hrs by iodonitrotetrazolium chloride dye based microdilution method; format: functional; settings: ATCC 10240, 24 h; procedure, shortened: as §4
Listeria monocytogenes [28] = assay: Bactericidal activity against Listeria monocytogenes NCTC 7973 incubated for 24 hrs followed by re-plating on tryptic soy broth; format: functional; settings: NCTC 7973, 24 h; procedure, shortened: as §2
Trichoderma viride [29] = assay: Antifungal activity against Trichoderma viride IAM 5061 after 72 hrs by microdilution technique; format: functional; settings: IAM 5061, 72 h; procedure, shortened: as §3
Enterobacter cloacae [30] = assay: Bactericidal activity against Enterobacter cloacae incubated for 24 hrs followed by re-plating on tryptic soy broth; format: functional; procedure, shortened: as §2
Escherichia coli [31] = assay: Bactericidal activity against Escherichia coli ATCC 35210 incubated for 24 hrs followed by re-plating on tryptic soy broth; format: functional; settings: ATCC 35210, 24 h; procedure, shortened: as §2
Bacillus cereus [32] = assay: Bactericidal activity against Bacillus cereus clinical isolate incubated for 24 hrs followed by re-plating on tryptic soy broth; format: functional; procedure, shortened: as §2

MIC (Penicillium ochrochloron [6])	MIC [7]	MIC (Aspergillus fumigatus [8])	MIC (Salmonella typhimurium [9])	MIC (Penicillium cyclopium [10])	MIC (Escherichia coli [12])	MIC (Pseudomonas aeruginosa [13])	MIC (Aspergillus niger [14])	MIC (Enterobacter cloacae [15])	MIC (Aspergillus ochraceus [17])	MIC (Staphylococcus aureus [20])	Structure (SMILES)	MFC (Penicillium ochrochloron [1])	MFC (Aspergillus fumigatus [2])	MFC (Aspergillus ochraceus [3])	MBC (Salmonella typhimurium [4])	MFC (Trichoderma viride [5])	MFC (Aspergillus versicolor [11])	MFC [16]	MBC (Micrococcus flavus [18])	MBC (Staphylococcus aureus [19])	further results
1.22 ×10⁻² mM	3.04 ×10⁻² mM	4.46 ×10⁻² mM	30.4 µM (≈ 15 µg/mL)	24.3 ×10⁻² mM	30.4 µM (≈ 15 µg/mL)	30.4 µM (≈ 15 µg/mL)	2.23 ×10⁻² mM	30.4 µM (≈ 15 µg/mL)	1.62 ×10⁻² mM	30.4 µM (≈ 15 µg/mL)	CCOc1ccc2c(c1)-c1c(ssc1=S)C(C)(C)N2C(=O)c1ccc(Cl)c([N+](=O)[O-])c1	1.62 ×10⁻² mM	12.2 ×10⁻² mM	3.04 ×10⁻² mM	60.9 µM (≈ 30 µg/mL)	1.62 ×10⁻² mM	24.3 ×10⁻² mM	6.09 ×10⁻² mM	60.9 µM (≈ 30 µg/mL)	60.9 µM (≈ 30 µg/mL)	MIC (Aspergillus versicolor [21]): 12.2 ×10⁻² mM; MBC (Pseudomonas aeruginosa [22]): 60.9 µM (≈ 30 µg/mL); MIC (Listeria monocytogenes [23]): 30.4 µM (≈ 15 µg/mL); MIC (Bacillus cereus [24]): 30.4 µM (≈ 15 µg/mL); MFC (Aspergillus niger [25]): 6.09 ×10⁻² mM; MFC (Penicillium cyclopium [26]): 48.7 ×10⁻² mM; MIC (Micrococcus flavus [27]): 30.4 µM (≈ 15 µg/mL); MBC (Listeria monocytogenes [28]): 60.9 µM (≈ 30 µg/mL); MIC (Trichoderma viride [29]): 1.22 ×10⁻² mM; MBC (Enterobacter cloacae [30]): 60.9 µM (≈ 30 µg/mL); MBC (Escherichia coli [31]): 60.9 µM (≈ 30 µg/mL); MBC (Bacillus cereus [32]): 60.9 µM (≈ 30 µg/mL)
2.75 ×10⁻² mM	2.75 ×10⁻² mM	8.24 ×10⁻² mM	27.5 µM (≈ 15 µg/mL)	22 ×10⁻² mM	27.5 µM (≈ 15 µg/mL)	27.5 µM (≈ 15 µg/mL)	2.02 ×10⁻² mM	27.5 µM (≈ 15 µg/mL)	1.47 ×10⁻² mM	27.5 µM (≈ 15 µg/mL)	Cc1ccc2c(c1)-c1c(ssc1=S)C(C)(C)N2C(=O)CSc1nn(-c2ccccc2)c(=S)s1	5.5 ×10⁻² mM	22 ×10⁻² mM	2.75 ×10⁻² mM	55 µM (≈ 30 µg/mL)	1.47 ×10⁻² mM	44 ×10⁻² mM	5.5 ×10⁻² mM	55 µM (≈ 30 µg/mL)	55 µM (≈ 30 µg/mL)	MIC (Aspergillus versicolor [21]): 22 ×10⁻² mM; MBC (Pseudomonas aeruginosa [22]): 55 µM (≈ 30 µg/mL); MIC (Listeria monocytogenes [23]): 27.5 µM (≈ 15 µg/mL); MIC (Bacillus cereus [24]): 27.5 µM (≈ 15 µg/mL); MFC (Aspergillus niger [25]): 5.5 ×10⁻² mM; MFC (Penicillium cyclopium [26]): 44 ×10⁻² mM; MIC (Micrococcus flavus [27]): 27.5 µM (≈ 15 µg/mL); MBC (Listeria monocytogenes [28]): 55 µM (≈ 30 µg/mL); MIC (Trichoderma viride [29]): 1.1 ×10⁻² mM; MBC (Enterobacter cloacae [30]): 55 µM (≈ 30 µg/mL); MBC (Escherichia coli [31]): 55 µM (≈ 30 µg/mL); MBC (Bacillus cereus [32]): 55 µM (≈ 30 µg/mL)
